The values that follow come from ChEMBL document CHEMBL1153797, “Prenylxanthones and a bicyclo[3.3.1]nona-2,6-diene derivative from the fungus Emericella rugulosa” (J Nat Prod, 2009).

Assay [1] concerns KB. In words: Cytotoxicity against human KB cells by SRB assay. It counts as functional, cell-based. Summed up: (§1)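 Human cell lines were epidermoid carcinoma KB, breast cancer BC1 and small-cell lung cancer NCI-H187. Cytotoxicity was read by the Skehan colorimetric method, and IC50 was reported in µg/mL. Ellipticine served as the reference substance.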
Assay [2] concerns Mycobacterium tuberculosis. In words: Antimycobacterial activity against Mycobacterium tuberculosis H37Ra by microplate Alamar blue assay. It counts as functional. Summed up: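 M. tuberculosis H37Ra tested by microplate Alamar Blue assay. Activity reported as MIC. Isoniazid and kanamycin sulfate were run as reference drugs.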
Assay [3] has as its system NCI-H187. In words: Cytotoxicity against human NCI-H187 cells by SRB assay. Type of assay: functional, cell-based. The procedure, abridged: as §1
Assay [4] in a line: Cytotoxicity against human BC1 cells by SRB assay. It counts as functional, cell-based. Summed up: as §1
For assay [5], the system named is Plasmodium falciparum. In words: Antimalarial activity against multidrug-resistant Plasmodium falciparum K1 assessed as inhibition of [3H]hypoxanthine uptake by microculture radioisotope technique. It counts as functional, organism-based. The procedure, abridged:
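In vitro culture of multidrug-resistant P. falciparum K1 parasites (Trager–Jensen method). Growth measured by [3H]-hypoxanthine uptake in a microculture radioisotope format. IC50 taken as the concentration giving 50% reduction in parasite growth. Artemisinin served as the reference standard.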

Where [6] appears, read: Homo sapiens, NCI-H187, read-out: IC50.
Where [7] appears, read: Homo sapiens, BC1, read-out: IC50.
[8] abbreviates: Plasmodium falciparum, K1, read-out: IC50.

SMILES strings stand for the structures. Converted amounts (≈) assume the structure as drawn. The source made the active and inactive calls. The calls are words filed in the database; no cut-off is given here.

Consider `C=C(C)[C@H]1COc2c(C)cc3oc4c([C@@H](OC)[C@@H]5OC5(C)C)ccc(O)c4c(=O)c3c2[C@@H]1OC(C)=O`, for which the IC50 result in assay [1] (kb), in assay [3] (nci-h187), in assay [4] (bc1) and in assay [5] was “Not Active” each time. Moreover, the MIC entry in assay [2] was “inactive”.
Take `C=C(C)[C@H](O)Cc1ccc(O)c2c(=O)c3c4c(c(C)cc3oc12)OC[C@H](C(=C)C)[C@H]4O` [RUGULOXANTHONE C]: the IC50 result in assay [1] (kb), in assay [3] (nci-h187), in assay [4] (bc1) and in assay [5] was “Not Active” each time. Also, the MIC entry in assay [2] is “inactive”.
With `C=C(C)[C@H]1COc2c(C)cc3oc4c(C[C@H](O)C(C)(C)O)ccc(O)c4c(=O)c3c2[C@@H]1O.O` [TAJIXANTHONE HYDRATE], the IC50 result in assay [1] (kb), in assay [3] (nci-h187), in assay [4] (bc1) and in assay [5] was “Not Active” each time. The MIC entry in assay [2] was “inactive”.
Regarding `NNC(=O)c1ccncc1` [ISONIAZID], in assay [2], the minimal inhibitory concentration (MIC) stood at 0.04 µg/mL (≈ 0.292 µM).
Turning to `C=C(C)[C@H]1COc2c(C)cc3oc4c(CC(=O)C(C)C)ccc(O)c4c(=O)c3c2[C@@H]1O` [RUGULOXANTHONE B], the IC50 result in assay [1] (kb), in assay [3] (nci-h187), in assay [4] (bc1) and in assay [5] was “Not Active” in each case. Further, the MIC result in assay [2] was “inactive”.
In the case of `C=C(C)[C@H]1COc2c(C)cc3oc4c(C[C@H](O)C(C)(C)OC)ccc(O)c4c(=O)c3c2[C@@H]1O` [TAJIXANTHONE METHANOATE], the IC50 entry in assay [1] (kb), in assay [3] (nci-h187), in assay [4] (bc1) and in assay [5] was “Not Active” each time. Moreover, the MIC result in assay [2] is “inactive”.
`C=C(C)[C@@H]1COc2c(C)cc3oc4c(C[C@@H]5OC5(C)C)ccc(O)c4c(=O)c3c2[C@H]1O` [TAJIXANTHONE]: the IC50 result in assay [1] (kb), in assay [3] (nci-h187), in assay [4] (bc1) and in assay [5] was “Not Active” throughout. Moreover, in assay [2], the MIC result is “inactive”.
The compound `NC[C@H]1O[C@H](O[C@H]2[C@H](O)[C@@H](O[C@H]3O[C@H](CO)[C@@H](O)[C@H](N)[C@H]3O)[C@H](N)C[C@@H]2N)[C@H](O)[C@@H](O)[C@@H]1O.O=S(=O)(O)O` [KANAMYCIN SULFATE] registered an MIC in assay [2] of 2 µg/mL.
`Cc1c2ccncc2c(C)c2c1[nH]c1ccccc12` [ELLIPTECINE]: the results for the half-inhibitory concentration (IC50) in assay [3] (setting [6]) and in assay [4] (setting [7]) were 0.26 µg/mL (≈ 1.06 µM) and 0.32 µg/mL (≈ 1.3 µM), respectively.
For `C=C(C(=O)CC)[C@H]1[C@@]2(C)C=C(C)C[C@]1(C)C=C(C)[C@@H]2/C(C)=C\[C@@H]1C=CC(=O)C1` [RUGULOSONE], the IC50 was 2.6 µg/mL (≈ 6.87 µM) in assay [1] (Homo sapiens, KB, read-out: IC50); 1.3 µg/mL (≈ 3.43 µM) in assay [3] (setting [6]); 1.3 µg/mL (≈ 3.43 µM) in assay [4] (setting [7]); 1.9 µg/mL (≈ 5.02 µM) in assay [5] (setting [8]). In assay [2], this compound gave an MIC of 12.5 µg/mL (≈ 33 µM).
For `C[C@@H]1CC[C@H]2[C@@H](C)C(=O)O[C@@H]3O[C@@]4(C)CC[C@@H]1[C@]32OO4` [ARTEMISININ], the IC50 in assay [5] (setting [8]) worked out at 0.001 µg/mL (≈ 0.00354 µM).
Turning to `C=C(C)[C@H]1COc2c(C)cc3oc4c(CC=C(C)C)ccc(O)c4c(=O)c3c2[C@@H]1O` [SHAMIXANTHONE], the IC50 result in assay [1] (kb), in assay [3] (nci-h187), in assay [4] (bc1) and in assay [5] was “Not Active” in each case. Also, in assay [2], the MIC result is “inactive”.
As to `C=C(C)[C@H]1COc2c(C)cc3oc4c([C@H](OC)[C@@H]5OC5(C)C)ccc(O)c4c(=O)c3c2[C@@H]1O`, the IC50 result in assay [1] (kb), in assay [3] (nci-h187), in assay [4] (bc1) and in assay [5] was “Not Active” throughout. Also, the MIC result in assay [2] is “inactive”.
Consider `C=C(C)[C@H]1COc2c(C)cc3oc4c(C[C@H](O)C(C)(C)OCC)ccc(O)c4c(=O)c3c2[C@@H]1O` [TAJIXANTHONE ETHANOATE], for which the IC50 entry in assay [1] (kb), in assay [3] (nci-h187), in assay [4] (bc1) and in assay [5] was “Not Active” throughout. Also, the MIC result in assay [2] is “inactive”.
For the compound `C=C(C)[C@H]1COc2c(C)cc3oc4c(CC(C)(C)C=O)ccc(O)c4c(=O)c3c2[C@@H]1O` [RUGULOXANTHONE A], the IC50 result in assay [1] (kb), in assay [3] (nci-h187), in assay [4] (bc1) and in assay [5] was “Not Active” throughout. The MIC entry in assay [2] is “inactive”.
